Data as given in publication PMC12814486 (Bioorganic & medicinal chemistry, 2025).
Values after ≈ are worked out from the molar mass of the structure shown.

Tests used:
5-HT2C = biological target: T1, 5-HT2C (Homo sapiens, UniProt P28335); experiment: NIMH PDSP binding screen; details: read-out: Inhibition (%) 5-HT2C
T1 sequence (P28335 33-458): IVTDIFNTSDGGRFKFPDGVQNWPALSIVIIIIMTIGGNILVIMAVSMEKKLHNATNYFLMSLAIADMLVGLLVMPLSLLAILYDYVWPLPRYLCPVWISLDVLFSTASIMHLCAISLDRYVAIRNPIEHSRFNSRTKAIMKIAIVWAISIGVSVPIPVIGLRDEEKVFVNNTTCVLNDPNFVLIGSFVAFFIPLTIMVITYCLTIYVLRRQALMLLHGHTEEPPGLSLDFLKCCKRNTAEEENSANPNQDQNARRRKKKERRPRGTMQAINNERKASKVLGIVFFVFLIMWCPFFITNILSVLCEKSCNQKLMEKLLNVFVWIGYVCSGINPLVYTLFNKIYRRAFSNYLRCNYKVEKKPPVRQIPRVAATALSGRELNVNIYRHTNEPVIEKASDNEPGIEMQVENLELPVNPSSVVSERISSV

5-HT2B = 5-HT2B (Homo sapiens, UniProt P41595); experiment: NIMH PDSP binding screen; details: read-out: Inhibition (%) 5-HT2B
Chain of 5-HT2B (P41595 whole entry, species assumed): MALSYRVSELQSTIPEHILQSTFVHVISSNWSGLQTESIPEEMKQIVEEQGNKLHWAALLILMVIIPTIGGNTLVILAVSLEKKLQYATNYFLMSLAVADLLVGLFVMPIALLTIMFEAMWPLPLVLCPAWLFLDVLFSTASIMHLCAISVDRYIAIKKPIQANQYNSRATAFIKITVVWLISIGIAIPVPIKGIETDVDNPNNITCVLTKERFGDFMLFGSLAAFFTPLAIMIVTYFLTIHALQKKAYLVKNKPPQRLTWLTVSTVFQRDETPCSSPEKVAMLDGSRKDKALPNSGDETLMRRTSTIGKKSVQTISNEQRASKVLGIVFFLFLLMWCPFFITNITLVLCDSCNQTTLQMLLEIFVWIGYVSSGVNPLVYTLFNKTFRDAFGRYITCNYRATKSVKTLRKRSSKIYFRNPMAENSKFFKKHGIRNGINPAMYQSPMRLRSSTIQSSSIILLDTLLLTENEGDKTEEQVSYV

[1] = Microsomal stability assay in liver microsomes; assay type: in vitro ADME; details: rat, pH 7.4
Summary of the method: (§1)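 Test compound was taken from a 1 mM DMSO stock. It was preincubated 5 min at 37 °C with liver microsomes in 0.1 M phosphate buffer, pH 7.4. Reaction was started with an NADPH regenerating system (glucose-6-phosphate, NADPH, glucose-6-phosphate dehydrogenase, MgCl2) and quenched with methanol at 0, 10, 20, 30 and 60 min. Samples were centrifuged and read by LC-MS SIM as peak area ratio to internal standard. k = negative slope of ln ratio vs time; CLint = k/P (P = protein concentration). Duplicates or triplicates were averaged.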

[2] = Microsomal stability assay in liver microsomes; assay type: in vitro ADME; details: mouse, pH 7.4
Summary of the method: as §1

male Sprague-Dawley rats = experiment: Home cage wheel running; assay type: in vivo, rat; details: 3 mg/kg intraperitoneal, vs vehicle, n = 8/group
Nociceptin (NOP) = Nociceptin (NOP) (Homo sapiens, UniProt P41146); experiment: NIMH PDSP binding screen; details: read-out: Inhibition (%) Nociceptin (NOP)
Chain of Nociceptin (NOP) (P41146 whole entry): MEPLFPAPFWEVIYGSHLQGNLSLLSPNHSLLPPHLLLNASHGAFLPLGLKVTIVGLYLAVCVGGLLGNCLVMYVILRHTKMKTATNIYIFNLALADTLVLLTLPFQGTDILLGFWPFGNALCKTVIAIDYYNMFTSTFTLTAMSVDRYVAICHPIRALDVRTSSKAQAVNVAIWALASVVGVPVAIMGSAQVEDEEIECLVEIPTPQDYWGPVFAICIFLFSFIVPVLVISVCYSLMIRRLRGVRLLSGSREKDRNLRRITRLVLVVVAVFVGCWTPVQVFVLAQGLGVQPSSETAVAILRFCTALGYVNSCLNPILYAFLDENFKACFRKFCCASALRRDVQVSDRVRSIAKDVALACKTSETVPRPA

5-HT2A = 5-HT2A (Homo sapiens, UniProt P28223); experiment: NIMH PDSP binding screen; details: read-out: Inhibition (%) 5-HT2A
Chain of 5-HT2A (P28223 whole entry, species assumed): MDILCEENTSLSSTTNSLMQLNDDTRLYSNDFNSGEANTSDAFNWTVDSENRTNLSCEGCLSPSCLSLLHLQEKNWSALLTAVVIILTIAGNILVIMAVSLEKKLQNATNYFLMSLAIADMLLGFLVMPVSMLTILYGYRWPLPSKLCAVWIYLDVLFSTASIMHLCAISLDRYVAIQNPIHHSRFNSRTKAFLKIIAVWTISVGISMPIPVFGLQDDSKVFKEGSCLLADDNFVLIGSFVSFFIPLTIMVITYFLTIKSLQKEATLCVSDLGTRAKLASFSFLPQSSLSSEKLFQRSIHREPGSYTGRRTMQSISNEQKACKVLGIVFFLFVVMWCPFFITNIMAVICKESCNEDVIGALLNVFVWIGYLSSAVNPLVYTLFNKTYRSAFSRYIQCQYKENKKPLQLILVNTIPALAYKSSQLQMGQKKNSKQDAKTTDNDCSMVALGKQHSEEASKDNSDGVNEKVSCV

[3] = Microsomal stability assay in liver microsomes; assay type: in vitro ADME; details: human, pH 7.4
Summary of the method: as §1

rat sEH = biological target: T2, rat sEH (Rattus norvegicus, UniProt P80299); experiment: sEH inhibition assay; assay type: biochemical
T2 sequence (P80299 1-554): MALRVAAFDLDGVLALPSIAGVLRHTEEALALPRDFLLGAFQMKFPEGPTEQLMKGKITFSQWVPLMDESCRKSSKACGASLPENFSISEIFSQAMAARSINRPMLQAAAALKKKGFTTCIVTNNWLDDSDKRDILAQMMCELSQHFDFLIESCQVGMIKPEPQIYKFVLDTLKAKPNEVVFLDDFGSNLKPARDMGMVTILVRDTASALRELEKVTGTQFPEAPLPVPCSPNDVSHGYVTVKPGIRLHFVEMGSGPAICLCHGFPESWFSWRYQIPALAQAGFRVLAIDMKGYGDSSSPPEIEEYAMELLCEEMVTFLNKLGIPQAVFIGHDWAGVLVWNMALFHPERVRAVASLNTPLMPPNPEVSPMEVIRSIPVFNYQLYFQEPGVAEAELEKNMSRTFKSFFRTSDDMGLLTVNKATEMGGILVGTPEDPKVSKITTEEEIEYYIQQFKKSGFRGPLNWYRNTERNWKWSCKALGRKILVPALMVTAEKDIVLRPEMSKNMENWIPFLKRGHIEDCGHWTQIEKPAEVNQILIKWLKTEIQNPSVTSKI

5-HT1D = 5-HT1D (Homo sapiens, UniProt P28221); experiment: NIMH PDSP binding screen; details: read-out: Inhibition (%) 5-HT1D
Chain of 5-HT1D (P28221 whole entry, species assumed): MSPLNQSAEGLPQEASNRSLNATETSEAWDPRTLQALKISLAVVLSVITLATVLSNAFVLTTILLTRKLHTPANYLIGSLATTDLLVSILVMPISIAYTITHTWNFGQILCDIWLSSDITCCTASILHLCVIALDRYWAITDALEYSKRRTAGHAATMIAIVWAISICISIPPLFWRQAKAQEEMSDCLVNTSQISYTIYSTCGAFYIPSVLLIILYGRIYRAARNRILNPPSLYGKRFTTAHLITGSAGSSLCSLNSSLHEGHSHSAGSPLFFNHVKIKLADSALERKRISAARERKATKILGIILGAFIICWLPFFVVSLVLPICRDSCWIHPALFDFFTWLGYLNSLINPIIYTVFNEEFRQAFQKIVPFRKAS

Mu opioid (MOR) = Mu opioid (MOR) (Homo sapiens, UniProt P35372); experiment: NIMH PDSP binding screen; details: read-out: Inhibition (%) Mu opioid (MOR)
Chain of Mu opioid (MOR) (P35372 whole entry): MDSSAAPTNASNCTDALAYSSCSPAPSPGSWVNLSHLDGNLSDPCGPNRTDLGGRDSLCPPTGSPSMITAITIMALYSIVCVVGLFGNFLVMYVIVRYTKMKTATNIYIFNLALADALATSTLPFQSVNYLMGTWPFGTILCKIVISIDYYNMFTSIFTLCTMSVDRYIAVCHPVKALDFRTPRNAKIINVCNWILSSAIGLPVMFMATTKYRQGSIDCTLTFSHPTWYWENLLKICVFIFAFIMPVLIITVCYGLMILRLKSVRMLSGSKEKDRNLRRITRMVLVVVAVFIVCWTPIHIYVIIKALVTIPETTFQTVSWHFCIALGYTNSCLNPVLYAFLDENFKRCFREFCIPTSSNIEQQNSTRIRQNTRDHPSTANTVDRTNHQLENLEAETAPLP

Solubility assay = assay type: physicochemical; details: sodium phosphate buffer, pH 7.4, aqueous buffer, kinetic from dmso stock
5-HT1A = biological target: T3, 5-HT1A (Homo sapiens, UniProt P08908); experiment: NIMH PDSP binding screen; details: read-out: Inhibition (%) 5-HT1A
T3 sequence (P08908 1-422): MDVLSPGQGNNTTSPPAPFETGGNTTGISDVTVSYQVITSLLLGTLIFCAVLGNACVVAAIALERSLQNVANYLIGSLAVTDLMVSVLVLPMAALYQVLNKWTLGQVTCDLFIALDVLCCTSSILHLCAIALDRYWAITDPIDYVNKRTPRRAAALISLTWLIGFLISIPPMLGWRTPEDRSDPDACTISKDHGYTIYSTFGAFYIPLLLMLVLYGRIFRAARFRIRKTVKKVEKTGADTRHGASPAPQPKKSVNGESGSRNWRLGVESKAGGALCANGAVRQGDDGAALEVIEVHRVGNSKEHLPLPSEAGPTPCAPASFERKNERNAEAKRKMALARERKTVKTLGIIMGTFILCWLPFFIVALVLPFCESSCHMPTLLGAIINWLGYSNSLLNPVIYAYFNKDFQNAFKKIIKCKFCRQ

Kappa opioid (KOR) = Kappa opioid (KOR) (Homo sapiens, UniProt P41145); experiment: NIMH PDSP binding screen; details: read-out: Inhibition (%) Kappa opioid (KOR)
Chain of Kappa opioid (KOR) (P41145 whole entry): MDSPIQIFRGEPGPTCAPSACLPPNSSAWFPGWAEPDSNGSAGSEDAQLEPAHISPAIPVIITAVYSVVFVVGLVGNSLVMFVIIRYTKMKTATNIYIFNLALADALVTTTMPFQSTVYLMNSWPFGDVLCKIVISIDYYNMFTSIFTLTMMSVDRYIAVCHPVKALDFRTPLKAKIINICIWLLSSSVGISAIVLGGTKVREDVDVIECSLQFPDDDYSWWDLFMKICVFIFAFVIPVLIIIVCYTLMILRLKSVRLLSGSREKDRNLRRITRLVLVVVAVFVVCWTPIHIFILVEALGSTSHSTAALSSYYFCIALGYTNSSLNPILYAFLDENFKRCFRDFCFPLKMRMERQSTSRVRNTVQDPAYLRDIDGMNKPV

5-HT1B = 5-HT1B (Homo sapiens, UniProt P28222); experiment: NIMH PDSP binding screen; details: read-out: Inhibition (%) 5-HT1B
Chain of 5-HT1B (P28222 whole entry, species assumed): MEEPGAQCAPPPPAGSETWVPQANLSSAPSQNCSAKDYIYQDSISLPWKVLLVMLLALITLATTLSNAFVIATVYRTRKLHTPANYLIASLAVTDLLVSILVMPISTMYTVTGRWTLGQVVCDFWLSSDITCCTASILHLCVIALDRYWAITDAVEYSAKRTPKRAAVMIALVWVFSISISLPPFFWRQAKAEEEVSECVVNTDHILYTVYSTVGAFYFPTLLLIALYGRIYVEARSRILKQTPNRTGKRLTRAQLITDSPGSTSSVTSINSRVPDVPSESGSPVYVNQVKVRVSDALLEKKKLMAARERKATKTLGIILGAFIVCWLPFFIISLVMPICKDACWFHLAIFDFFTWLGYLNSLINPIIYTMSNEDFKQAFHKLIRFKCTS

`O=C(Nc1ccc(-c2cnc3ccccc3n2)cc1)C1CCN(S(=O)(=O)c2ccccc2Cl)CC1` [Compound 4m, 1-((2-chlorophenyl)sulfonyl)-N-(4-(quinoxalin-2-yl)phenyl)piperidine-4-carboxamide] gave an inhibition at 10 µM (5-HT2C) of -18.2 ± 3.45%, an inhibition at 10 µM (5-HT2B) of -4.41 ± 7.06% and a half-life at 1 µM [1] of 26 min. It also gave a microsomal CLint at 1 µM [1] of 52.6 µL/min/mg, a half-life at 1 µM [2] of 32 min and a microsomal CLint at 1 µM [2] of 42.8 µL/min/mg. For the same compound, the “wheel revolutions in the 15 min after drug injection” value (male Sprague-Dawley rats) was “significantly lower”, the inhibition at 10 µM (Nociceptin (NOP)) was -5.22 ± 3.98% and the inhibition at 10 µM (5-HT2A) was 1.96 ± 1.88%. For the same compound, the half-life at 1 µM [3] was over 60 min, the microsomal CLint at 1 µM [3] was 22.5 µL/min/mg and the IC50 (rat sEH) was 0.3 nM. The inhibition at 10 µM (5-HT1D) was -8.07 ± 3.46%, the inhibition at 10 µM (Mu opioid (MOR)) was -1 ± 1.63% and the solubility (Solubility assay) was 31 to 63 µM (≈ 15.7 to 31.9 µg/mL). For the same compound, the inhibition at 10 µM (5-HT1A) was -18 ± 14.6%, the inhibition at 10 µM (Kappa opioid (KOR)) was 5.59 ± 6.57% and the inhibition at 10 µM (5-HT1B) was 22.2 ± 6.67%.
